Drawing on ChEMBL document CHEMBL1143918, “Novel coumarin glycoside and phenethyl vanillate from Notopterygium forbesii and their binding affinities for opioid and dopamine receptors” (Bioorg Med Chem, 2008), this text covers Ki and Activity for three molecules.

Common to all, as to assay type: cell-based
One assay has as its target Mu-type opioid receptor (Rattus norvegicus, UniProt P33535). Briefly: Displacement of [3H]diprenorphine from rat mu opioid receptor expressed in CHO cells. The gist of the method: (§1)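 Competitive inhibition of [3H]diprenorphine binding to human KOR, rat MOR or mouse DOR stably expressed in CHO cells. Compounds screened at 10 μM; those displacing >50% were tested over a concentration range and Ki calculated from competitive inhibition curves.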

The target in assay [1] is Delta-type opioid receptor (Mus musculus, UniProt P32300). Briefly: Displacement of [3H]diprenorphine from mouse delta opioid receptor expressed in CHO cells. The gist of the method:
as §1
In general terms: Displacement assays read how much labelled ligand stays bound in the presence of the test substance.

Assay [2] deals with Kappa-type opioid receptor (Homo sapiens, UniProt P41145). The assay is described as follows: Displacement of [3H]diprenorphine from human kappa opioid receptor expressed in CHO cells. The gist of the method: as §1
Sequence of Kappa-type opioid receptor (P41145 whole entry): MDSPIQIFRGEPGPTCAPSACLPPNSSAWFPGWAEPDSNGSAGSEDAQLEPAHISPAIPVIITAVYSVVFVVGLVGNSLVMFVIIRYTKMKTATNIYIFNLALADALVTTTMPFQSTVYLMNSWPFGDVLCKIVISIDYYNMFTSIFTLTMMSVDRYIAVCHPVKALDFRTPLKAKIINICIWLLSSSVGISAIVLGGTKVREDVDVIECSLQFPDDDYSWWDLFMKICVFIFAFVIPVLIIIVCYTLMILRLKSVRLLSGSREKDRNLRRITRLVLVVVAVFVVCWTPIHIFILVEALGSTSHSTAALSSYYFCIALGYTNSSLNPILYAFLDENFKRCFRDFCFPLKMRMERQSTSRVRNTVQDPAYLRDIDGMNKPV
Another assay concerns the target D(1A) dopamine receptor (Rattus norvegicus, UniProt P18901). Briefly: Displacement of [3H]SCH-23390 from rat HA-tagged D1 dopamine receptor expressed in CHO cells. A digest of the protocol: (§2)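 Membranes from CHO cells stably expressing HA-tagged rat D1 receptor; cells grown in DMEM/F12 with 10% fetal calf serum and hygromycin B at 37°C, 5% CO2. Binding: 0.2 nM [3H]SCH23390 in 50 mM Tris-HCl, 1 mM EGTA, pH 7.4, room temperature, 1 h, duplicate. Fluphenazine (10 μM) defined nonspecific binding. Screened at 10 μM; compounds displacing >50% taken to Ki from competition curves.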

The target in assay [3] is D(1A) dopamine receptor (Rattus norvegicus) (UniProt P18901). The assay is described as follows: Displacement of [3H]SCH-23390 from rat HA-tagged D1 dopamine receptor expressed in CHO cells at 10 uM. The gist of the method: as §2
Sequence of D(1A) dopamine receptor (Rattus norvegicus) (P18901 whole entry): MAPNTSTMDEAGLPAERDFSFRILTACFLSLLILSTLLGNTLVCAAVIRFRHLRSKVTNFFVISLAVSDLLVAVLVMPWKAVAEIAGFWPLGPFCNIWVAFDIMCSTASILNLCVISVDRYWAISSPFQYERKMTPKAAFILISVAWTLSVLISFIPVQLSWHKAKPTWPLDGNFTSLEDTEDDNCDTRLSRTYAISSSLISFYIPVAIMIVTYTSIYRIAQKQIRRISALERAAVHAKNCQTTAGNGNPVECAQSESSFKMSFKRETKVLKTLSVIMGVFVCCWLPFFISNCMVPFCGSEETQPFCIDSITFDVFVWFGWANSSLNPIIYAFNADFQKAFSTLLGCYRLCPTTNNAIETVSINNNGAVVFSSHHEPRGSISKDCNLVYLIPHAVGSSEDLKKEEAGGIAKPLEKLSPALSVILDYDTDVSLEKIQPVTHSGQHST

SMILES strings stand for the structures. pKi: −log10 of the molar value.

Sequence of Mu-type opioid receptor (P33535 whole entry): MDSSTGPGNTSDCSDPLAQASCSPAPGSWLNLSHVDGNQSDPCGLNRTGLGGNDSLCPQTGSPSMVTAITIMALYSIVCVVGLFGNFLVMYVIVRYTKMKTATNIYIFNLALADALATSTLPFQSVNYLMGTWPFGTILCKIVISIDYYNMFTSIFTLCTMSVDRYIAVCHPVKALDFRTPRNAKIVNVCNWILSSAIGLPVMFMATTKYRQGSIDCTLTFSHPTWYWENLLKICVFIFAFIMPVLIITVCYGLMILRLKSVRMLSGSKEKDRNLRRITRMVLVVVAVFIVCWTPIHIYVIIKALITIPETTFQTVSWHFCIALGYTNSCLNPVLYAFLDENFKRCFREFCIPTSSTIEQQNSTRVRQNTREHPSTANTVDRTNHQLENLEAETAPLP
Sequence of D(1A) dopamine receptor (P18901 whole entry): as the sequence (P18901 whole entry) above
Sequence of Delta-type opioid receptor (P32300 whole entry): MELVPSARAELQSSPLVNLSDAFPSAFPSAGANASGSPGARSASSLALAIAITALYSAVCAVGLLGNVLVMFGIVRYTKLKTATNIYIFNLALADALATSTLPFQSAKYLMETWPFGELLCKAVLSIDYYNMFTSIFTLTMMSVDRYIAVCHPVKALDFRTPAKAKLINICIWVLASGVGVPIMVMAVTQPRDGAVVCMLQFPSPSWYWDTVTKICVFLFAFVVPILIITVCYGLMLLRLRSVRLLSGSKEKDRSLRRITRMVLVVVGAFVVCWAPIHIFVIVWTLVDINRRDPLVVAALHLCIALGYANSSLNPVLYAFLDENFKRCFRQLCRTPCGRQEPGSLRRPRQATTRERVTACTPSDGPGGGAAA

Usually pKi stands for −log10 of the Ki, conventionally taken in molar units. High values mean a small Ki, low ones a large Ki. Take `CC(C)=CC(O)C/C(C)=C/COc1ccc2ccc(=O)oc2c1` (centres undefined) [ANISOCOUMARIN H]: the pKi at Mu-type opioid receptor was below 5.00; in assay [1], below 5.00; in assay [2], 5.59; at D(1A) dopamine receptor, below 5.00.

For `C=C[C@@H](O)C#CC#C[C@@H](O)/C=C\CCCCCCC` [FALCARINDIOL], the pKi on Mu-type opioid receptor is 5.95; in assay [1] it was 5.96; in assay [2] it was 5.60; on D(1A) dopamine receptor, 6.72. Further, the Activity in assay [3] is above 50%.

In the case of `CC(C)=CC(O)C/C(C)=C/COc1c2ccoc2cc2oc(=O)ccc12` (centres undefined) [NOTOPTEROL], the pKi was below 5.00 at Mu-type opioid receptor, below 5.00 in assay [1], below 5.00 in assay [2] and 5.85 on D(1A) dopamine receptor. Moreover, the Activity in assay [3] is above 50%.
